# Laboratory results as given in ChEMBL document CHEMBL2176979, “Ligand-based design, synthesis, and biological evaluation of 2-aminopyrimidines, a novel series of receptor for advanced glycation end products (RAGE) inhibitors” (J Med Chem, 2012).
# The source made the active and inactive calls. The calls are words filed in the database; no cut-off is given here.
# Columns and labels:
# [1] = biological target: T1, Advanced glycosylation end product-specific receptor (Homo sapiens, UniProt Q15109); test: Inhibition of human recombinant biotinylated receptor for advanced glycation end product expressed in Escherichia coli DE3 assessed as inhibition of binding to amyloid beta (1 to 42) at 20 uM after 60 mins by TMB-ELISA
# How it was run: (§1)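 Biotinylated human RAGE (1 μg, made in Origami2(DE3) with BirA) incubated on a streptavidin plate with oligomeric Aβ (10 μM stock pre-aggregated 24 h at 4 °C; 1 μL per well). Compound 20 μM in TBS-T/2.5% BSA, 60 min at ambient temperature. Bound Aβ detected with HRP-4G8 (1:1000) for 60 min, then TMB, read at 450 nm. Duplicates, mean ± SD.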
# Mus musculus [2] = test: Inhibition of RAGE-mediated influx of human amyloid beta (1 to 42) into ICR mouse brain at 25 mg/kg, ip administered 20 mins prior to human amyloid beta (1 to 42)-injection measured after 30 mins by ELISA relative to control
# [3] = biological target: Advanced glycosylation end product-specific receptor (Rattus norvegicus) (UniProt Q63495); test: Inhibition of receptor for advanced glycation end product binding to amyloid beta 42 in rat C6 cells assessed as NFkappaB activation at 0.1 to 10 uM after 18 hrs by reporter gene assay; assay type: cell-based
# C6 = test: Cytotoxicity against rat C6 cells at 0.1 to 10 uM after 18 hrs; assay type: cell-based; details: c6, 18 h
# Mus musculus [4] = test: Reduction in human amyloid beta (1 to 42) level in ICR mouse plasma at 25 mg/kg, ip administered 20 mins prior to human amyloid beta (1 to 40)-injection measured after 30 mins by ELISA relative to control; assay type: functional; set-up: scale not given: the % may be the effect or the level left; details: route intraperitoneal, in the assay text read “human amyloid beta (1 to 42)-injection” for “human amyloid beta (1 to 40)-injection”
# How it was run: (§2)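 Male ICR mice, 3 months old (n = 4), given test compound 25 mg/kg or vehicle ip. After 20 min, 200 μL of 25 μM human Aβ1−42 in PBS injected into the tail vein and left to circulate 30 min. Retro-orbital blood taken into EDTA tubes before sacrifice. Human Aβ measured in brain extracts (pg/mg protein) and plasma (ng/mL).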
# Mus musculus [5] = test: Antialzheimer activity in transgenic mouse expressing PS1/APP swedish mutant assessed as insoluble amyloid beta (1 to 42) level per mg of protein in brain at 50 mg/kg/day, po for 3 months by ELISA (reference value: 513.73 +/- 219.56 ng per mg of protein); assay type: functional
# Mus musculus [6] = test: Antialzheimer activity in transgenic mouse expressing PS1/APP swedish mutant assessed as soluble amyloid beta (1 to 42) level per mg of protein in brain at 50 mg/kg/day, po for 3 months by ELISA (reference value: 17.34 +/- 5.17 ng per mg of protein); assay type: functional
# Mus musculus [7] = test: Procognitive activity in transgenic mouse expressing PS1/APP swedish mutant assessed as spontaneous alteration at 50 mg/kg/day, po administered for 3 months measured after 2 months by Y maze test (reference value: 50.95 +/- 10.8%); assay type: functional
# [8] = biological target: T1, Advanced glycosylation end product-specific receptor; test: Inhibition of human recombinant biotinylated receptor for advanced glycation end product expressed in Escherichia coli DE3 assessed as inhibition of binding to amyloid beta (1 to 42) after 60 mins by TMB-ELISA; how it was run: as §1
# Mus musculus [9] = test: Toxicity against transgenic mouse expressing PS1/APP swedish mutant assessed as lethality at 50 mg/kg/day, po administered for 3 months measured after 2 months; assay type: organism-based; set-up: route oral; details: in vivo, 1461 h
# How it was run: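 Male APPsw/PS1 transgenic mice, 6 months old (n = 4−5), dosed by oral gavage at 50 mg/(kg·day) until 9 months of age. Lethality was recorded as a side effect during the study. Cognitive function (Y-maze spontaneous alternation) was assessed after 2 months of dosing.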
# [10] = biological target: T1, Advanced glycosylation end product-specific receptor; test: Binding affinity to human recombinant biotinylated receptor for advanced glycation end product expressed in Escherichia coli DE3 after 1 min by surface plasmon resonance assay
# How it was run: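 SPR with biotinylated RAGE captured to saturation on Neutravidin-coated chip channels, with a blank reference channel. Running buffer TBS (pH 7.4) with 0.05% Tween 20. Compounds serially diluted 50 to 3.1 μM in 2% DMSO, injected 1 min at 100 μL/min, then 400 s buffer dissociation. Responses reference-subtracted. Constants from a global Langmuir 1:1 fit.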
# Mus musculus [11] = test: Inhibition of RAGE-mediated influx of human amyloid beta (1 to 42) into ICR mouse brain at 25 mg/kg, ip administered 20 mins prior to human amyloid beta (1 to 40)-injection measured after 30 mins by ELISA relative to control; assay type: functional; details: in the assay text read “human amyloid beta (1 to 42)-injection” for “human amyloid beta (1 to 40)-injection”, route intraperitoneal; how it was run: as §2
# Mus musculus [12] = test: Antialzheimer activity in transgenic mouse expressing PS1/APP swedish mutant assessed as insoluble amyloid beta (1 to 40) level per mg of protein in brain at 50 mg/kg/day, po for 3 months by ELISA (reference value: 137.38+/- 58.13 ng per mg of protein); assay type: functional
# Mus musculus [13] = test: Antialzheimer activity in transgenic mouse expressing PS1/APP swedish mutant assessed as soluble amyloid beta (1 to 40) level per mg of protein in brain at 50 mg/kg/day, po for 3 months by ELISA (reference value: 8.66 +/- 1.81 ng per mg of protein); assay type: functional
# T1 sequence (Q15109 whole entry): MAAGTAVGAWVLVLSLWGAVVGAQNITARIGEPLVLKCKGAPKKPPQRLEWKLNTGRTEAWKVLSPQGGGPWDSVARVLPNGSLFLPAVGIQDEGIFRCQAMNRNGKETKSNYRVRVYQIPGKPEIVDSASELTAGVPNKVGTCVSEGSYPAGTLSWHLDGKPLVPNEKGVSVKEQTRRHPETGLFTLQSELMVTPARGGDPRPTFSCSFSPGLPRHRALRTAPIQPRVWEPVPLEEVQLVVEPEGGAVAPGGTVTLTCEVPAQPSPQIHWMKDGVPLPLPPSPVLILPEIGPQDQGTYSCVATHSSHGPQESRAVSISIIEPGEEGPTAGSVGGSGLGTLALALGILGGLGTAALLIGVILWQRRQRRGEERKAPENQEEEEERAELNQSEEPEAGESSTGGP
# Advanced glycosylation end product-specific receptor (Rattus norvegicus), sequence (Q63495 whole entry): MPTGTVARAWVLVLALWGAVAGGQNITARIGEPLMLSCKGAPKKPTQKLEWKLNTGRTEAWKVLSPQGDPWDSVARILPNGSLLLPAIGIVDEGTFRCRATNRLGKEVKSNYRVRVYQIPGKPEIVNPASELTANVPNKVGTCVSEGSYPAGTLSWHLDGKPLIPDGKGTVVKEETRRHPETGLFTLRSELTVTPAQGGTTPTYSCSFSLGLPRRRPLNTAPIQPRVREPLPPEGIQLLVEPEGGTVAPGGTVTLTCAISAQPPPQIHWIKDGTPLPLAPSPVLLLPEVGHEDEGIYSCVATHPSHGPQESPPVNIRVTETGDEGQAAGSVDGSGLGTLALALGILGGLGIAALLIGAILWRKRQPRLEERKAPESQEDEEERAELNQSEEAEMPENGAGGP
Structure (SMILES),inhibition [1],other results
CCN(CC)CCOc1ccc(Nc2nc(-c3ccc(Cl)cc3)cc(-c3ccc(Cl)cc3)n2)cc1,33.6%,
CCN(CC)CCCC(=O)Nc1nc(C)c(O)c(C)n1,inactive,
CCN(CC)CCOc1cccc(Nc2nc(C)cc(-c3ccc(OC4CCCCC4)cc3)n2)c1,45.6%,
CCN(CC)CCCCNc1nc(C)c(OC)c(C)n1,inactive,
CCN(CC)CCOc1cccc(Nc2nc(-c3ccc(Cl)cc3)cc(-n3cccc3)n2)c1,26.3%,
CCN(CC)CCOc1ccccc1Nc1nc(C)cc(-c2ccc(Cl)cc2)n1,47.2%,
CCN(CC)CCOc1cccc(Nc2nc(C)cc(-c3ccc(OCCC4CCCCC4)cc3)n2)c1,49.6%,inhibition in vivo at 25 mg/kg (Mus musculus [2]): 12.1%; inhibition [3]: Active; Activity (C6): Non-toxic; Activity (Mus musculus [4]): 5%
CCN(CC)CCCCNc1nc(C)c(O)c(C)n1,inactive,
CCN(CC)CCOc1ccc(Nc2nc(C)cc(-c3ccc(OCCc4ccc(Cl)cc4)cc3)n2)cc1,inactive,
CCN(CC)CCOc1ccc(Nc2nc(C)cc(C3CCCCC3)n2)cc1,30.6%,
CCN(CC)CCOc1cccc(Nc2nc(-c3ccc(Cl)cc3)cc(-c3ccc(Cl)cc3)n2)c1,54%,Activity (Mus musculus [5]): 354 ng/mg; Activity (Mus musculus [6]): 12 ng/mg; inhibition [3]: Active; Activity (Mus musculus [7]): 63.6%; IC50 [8]: 16.5 µM; Activity (Mus musculus [9]): Non-toxic; Activity [10]: Dose-dependent effect; Kd [10]: 102 µM; inhibition in vivo at 25 mg/kg (Mus musculus [11]): 34.3%; Activity (C6): Non-toxic; Activity (Mus musculus [12]): 98.5 ng/mg; Activity (Mus musculus [4]): 3.7%; Activity (Mus musculus [13]): 6.25 ng/mg
CCN(CC)CCOc1ccc(Nc2nc(C)cc(-c3ccc(OC4CCCCC4)cc3)n2)cc1,32.6%,
CCN(CC)CCOc1ccc(Nc2nc(C)cc(C)n2)cc1,16%,
CCN(CC)CCOc1cccc(Nc2nc(-c3ccc(Cl)cc3)cc(N3CCN(C)CC3)n2)c1,4.5%,
CCN(CC)CCOc1cccc(Nc2nc(C)cc(C)n2)c1,20.8%,
CCN(CC)CCOc1ccc(Nc2nc(C)cc(-c3ccc(OCc4ccc(Cl)cc4)cc3)n2)cc1,12.7%,
COc1c(C)nc(NC(=O)CCCC(=O)O)nc1C,inactive,
CCN(CC)CCOc1ccc(Nc2nc(C)cc(-c3ccc(Oc4ccc(Cl)cc4)cc3)n2)cc1,21.1%,
CCN(CC)CCOc1ccc(Nc2nc(C)cc(-c3ccc(Cl)cc3)n2)cc1,37.1%,
CCN(CC)CCOc1ccc(Nc2nc(C)cc(Nc3ccccc3)n2)cc1,32.7%,

Structure (SMILES),inhibition [1],other results
CCN(CC)CCOc1ccc(Nc2nc(C)cc(-c3ccc(Oc4ccc5ccccc5c4)cc3)n2)cc1,21.4%,
CCN(CC)CCCC(=O)Nc1nc(C)c(OC)c(C)n1,inactive,
CCN(CC)CCOc1ccc(Nc2nc(C)c(OCc3ccccc3)c(C)n2)cc1,14.6%,
Cc1nc(NC(=O)CCCO)nc(C)c1OCc1ccccc1,inactive,
CCN(CC)CCOc1cccc(Nc2nc(C)cc(-c3ccc(OC)cc3)n2)c1,30.9%,
CCN(CC)CCCC(=O)Nc1nc(C)c(OCc2ccccc2)c(C)n1,inactive,
CCN(CC)CCOc1ccc(Nc2nc(C)cc(-c3ccccc3)n2)cc1,33%,
CCN(CC)CCOc1cccc(Nc2nc(-c3ccc(Cl)cc3)cc(N3CCCCC3)n2)c1,17.1%,
CCN(CC)CCCCNc1nc(C)c(OCc2ccccc2)c(C)n1,inactive,
CCN(CC)CCOc1ccc(Nc2nc(C)cc(-c3ccc(OC)cc3)n2)cc1,31.7%,
COc1c(C)nc(NC(=O)CCCO)nc1C,inactive,
CCN(CC)CCOc1cccc(Nc2nc(C)cc(-c3ccc(Cl)cc3)n2)c1,41.6%,
CCN(CC)CCOc1ccc(Nc2nc(C)cc(-c3ccc(OCCc4ccccc4)cc3)n2)cc1,inactive,
CCN(CC)CCOc1ccccc1Nc1nc(-c2ccc(Cl)cc2)cc(-c2ccc(Cl)cc2)n1,70.8%,inhibition in vivo at 25 mg/kg (Mus musculus [2]): 18.3%; inhibition [3]: Active; IC50 [8]: 4.6 µM; Activity (C6): Non-toxic; Activity (Mus musculus [4]): 2.8%
CCN(CC)CCOc1ccc(Nc2nc(C)cc(-c3ccc(OCCC4CCCCC4)cc3)n2)cc1,32.7%,
CCN(CC)CCOc1ccc(Nc2nc(C)cc(N3CCCCC3)n2)cc1,43.3%,
CCN(CC)CCOc1cccc(Nc2nc(-c3ccc(Cl)cc3)cc(N3CCOCC3)n2)c1,3.1%,
CCN(CC)CCOc1ccc(Nc2nc(C)c(O)c(C)n2)cc1,16.2%,
Cc1nc(NC(=O)CCCC(=O)O)nc(C)c1OCc1ccccc1,inactive,
